Seven molecules from ChEMBL document CHEMBL1124103, “Potential antitumor agents. 56. "Minimal" DNA-intercalating ligands as antitumor drugs: phenylquinoline-8-carboxamides” (J Med Chem, 1988) can be followed below.

SMILES strings stand for the structures. Values joined by “and” are separate entries in the source; they are usually repeats but may differ in a detail not shown here. Equal values may be shown once.

Data set [1] concerns Mus musculus. Nature of the data set: Optimal dose administered intraperitoneally on days 5,9 and 13 after intravenous inoculation of lewis lung carcinoma cells. In kind it is functional.
The species entered for data set [2] is Mus musculus. Put plainly: Percentage increase in lifespan of treated animals(at the optimal dose) compared to controls. Average lifespan of control animals was 11 days (P388). Format: functional.
Data set [3] deals with L1210. Put plainly: Compound concentration that reduces cell growth of L1210 leukemia cultures to 50% of controls after 70h. In kind it is functional, cell-based. As to conditions: Mus musculus, L1210, 70 h.
The subject of data set [4] is Nucleic Acid. Put plainly: Displacement of ethidium from poly(dA/T) or poly(dG/C)-DNA. Format: nucleic-acid assay. The method in brief: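 Association constants (M⁻¹) for binding to poly[d(AT)] and poly[d(GC)] measured by ethidium displacement, assuming ligand and ethidium compete for intercalation sites; reported as log K.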
Data set [5] in a line: Ionization constant of chromophore measured by UV spectroscopy in 20% dimethylformamide. In kind it is physicochemical. The method in brief: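 Chromophore pKa measured by UV spectroscopy in 20% dimethylformamide.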
Data set [6] deals with Mus musculus. Nature of the data set: Optimal dose administered intraperitoneally on days 1,5 and 9 after intraperitoneal inoculation of P388 leukemia cells. Format: functional.
Data set [7] is filed under the species Mus musculus. Nature of the data set: Percentage increase in lifespan of treated animals(at the optimal dose) compared to controls. Average lifespan of control animals was 17 days (Lewis lung carcinoma cells). Format: functional.
In data set [8] the test system is Mus musculus. Nature of the data set: Percentage increase in lifespan of treated animals(at 100 mg/kg optimal dose) compared to controls. Average lifespan of control animals was 17 days (Lewis lung carcinoma cells).

Take `CN(C)CCNC(=O)c1cccc2cc(-c3ccccc3)cnc12`: the OD in data set [1] and in data set [6] was 100 mg/kg each time. The values for the ILS max in data set [2] and in data set [7] were 27% and under 40%, respectively. In addition, in data set [3], the concentration for half-maximal inhibition (IC50) – broadly, the midpoint of a concentration-inhibition curve – came to 2600 nM. Moreover, the Log K in data set [4] is 5.68 and 5.7. Moreover, the pKa (usually the negative logarithm of the acid dissociation constant) in data set [5] came out at 2.58.
In the case of `CN(C)CCNC(=O)c1cccc2c(-c3ccccc3)ccnc12`, in data set [2], the ILS max is listed as under 20%. The molecule also displayed an IC50 in data set [3] of 14700 nM. In data set [4], the Log K was 4.73 and 4.77. In data set [5], this molecule showed a pKa of 3.04. Besides, the OD in data set [6] was found to be 150 mg/kg.
Take `CN(C)CCNC(=O)c1cccc2cc3ccccc3nc12`: the values for the OD in data set [1] and in data set [6] were 100 mg/kg and 66 mg/kg, respectively. The molecule further showed an ILS max in data set [2] of 91%.
With `CN(C)CCNC(=O)c1cccc2ccc(-c3ccccc3)nc12`, the OD in data set [1] and in data set [6] was 100 mg/kg each time. Also, the results for the ILS max in data set [2] and in data set [8] were 91% and 70%, respectively. The IC50 in data set [3] is 1300 nM. Also, in data set [4], the Log K is 5.97 and 5.92. This molecule had a pKa in data set [5] of 2.75.
`CN(C)CCNC(=O)c1cccc2cccnc12` showed an ILS max in data set [2] of under 20%. Further, the IC50 in data set [3] is over 25000 nM. The Log K in data set [4] is 5.12 and 5.17. The molecule also displayed an OD in data set [6] of 100 mg/kg.
Turning to `CN(C)CCNC(=O)c1cc(-c2ccccc2)cc2cccnc12`, the figures for the OD in data set [1] and in data set [6] were 100 mg/kg and 65 mg/kg, respectively. Moreover, the values for the ILSmax in data set [2] and in data set [7] were 29 and 31, respectively. In data set [3], this molecule displayed an IC50 of 910 nM. The Log K in data set [4] is 6.12 and 5.96. In data set [5], this molecule gave a pKa of 2.93.
As to `CN(C)CCNC(=O)c1ccc(-c2ccccc2)c2cccnc12`, the ILS max in data set [2] is given as under 20%. In addition, in data set [3], the half-maximal inhibitory concentration (IC50) is 13700 nM. Further, in data set [4], the Log K is 4.74 and 4.79. The molecule further came in with a pKa in data set [5] of 3.13. Also, the OD in data set [6] was 100 mg/kg.
